Legend:
[1] = Plasma pharmacokinetics, part A; type: in vivo, human; settings: for half-life / Tmax / AUC(0-inf) / AUC(0-t) / Cmax: human, in vivo
[2] = Urine pharmacokinetics, 60 mg cohort part A; type: in vivo, human
[3] = system: lymphocyte subpopulations (T/B/NK/monocyte counts); experiment: Flow cytometry analysis of immune cell subsets in whole blood, part B; type: in vivo, human
Outline: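 Healthy volunteers got oral liquid test compound (7.5, 15, 30, 60 or 90 mg) or matching placebo once daily for 10 days, fasted. Whole blood was drawn predose on days 1, 4 and 10. Flow cytometry counted T, B, NK and monocytes with CD3, CD4, CD8, CD14, CD19 and CD16/56 antibodies. Naïve (CD19+ CD27-) and memory (CD19+ CD27+) B cells were also counted. Error bars are SD.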

[4] = system: experimental autoimmune encephalomyelitis; experiment: Experimental autoimmune encephalomyelitis; type: in vivo; settings: EAE mouse model; unpublished data
[5] = Plasma pharmacokinetics, part B; settings: human, in vivo, n = 8
healthy volunteers = experiment: Phase 1 safety and tolerability; type: in vivo, human; settings: for Diarrhea, participants with adverse event / Headache, participants with adverse event: part B MAD
[6] = Plasma protein binding by equilibrium dialysis; type: in vitro ADME; settings: human
[7] = 7.5 mg q.d. 10 days, 8 participants
[8] = 15 mg q.d. 10 days, 8 participants
[9] = 30 mg q.d. 10 days, 8 participants
[10] = 60 mg q.d. 10 days, 8 participants
[11] = 90 mg q.d. 10 days, 8 participants
[12] = all tolebrutinib doses, 40 participants

With `C=CC(=O)N1CCC[C@@H](n2c(=O)n(-c3ccc(Oc4ccccc4)cc3)c3c(N)nccc32)C1` [tolebrutinib] as the compound, how does the “half‐life (mean)” value ([1]; after oral administration, fasting, across doses) read?
The value was 1.5 to 2 h.

And the “Dose proportionality of exposure” value ([1]; dose levels between 15 and 60 mg)?
Its value is “approximately dose proportional”.

And the half-life ([1]; half‐life, plasma, as summarised in CSF section)?
The half-life was 1.5 to 2 h.

And the Tmax ([1]; po)?
Its Tmax is ~1 h.

And the AUC(0-inf) ([1]; po, 5 mg)?
Its AUC(0-inf) is 1.39 ng·h/mL.

What about the AUC(0-t) ([1]; po, 5 mg) of the same compound?
Its AUC(0-t) is 0.57 ng·h/mL.

What about the Cmax ([1]; po, 5 mg) of the same compound?
Its Cmax is 0.369 ng/mL.

What about the Tmax ([1]; po, 5 mg) of the same compound?
Its Tmax is 1 h.

And the half-life ([1]; po, 5 mg, t 1/2, SAD, single oral 5 mg, fasting, mean, n = 6)?
The half-life was 1.92 h.

What about the AUC(0-inf) ([1]; po, 15 mg) of the same compound?
Its AUC(0-inf) is 4.06 ng·h/mL.

What about the AUC(0-t) ([1]; po, 15 mg) of the same compound?
The AUC(0-t) was 3.67 ng·h/mL.

What about the Cmax ([1]; po, 15 mg) of the same compound?
The Cmax was 1.97 ng/mL.

And the Tmax ([1]; po, 15 mg)?
Its Tmax is 1 h.

And the half-life ([1]; po, 15 mg, t 1/2, SAD, single oral 15 mg, fasting, mean, n = 6)?
Its half-life is 1.39 h.

And the AUC(0-inf) ([1]; po, 30 mg)?
The AUC(0-inf) was 6.46 ng·h/mL.

And the AUC(0-t) ([1]; po, 30 mg)?
Its AUC(0-t) is 6.04 ng·h/mL.

And the Cmax ([1]; po, 30 mg)?
The Cmax was 3.12 ng/mL.

And the Tmax ([1]; po, 30 mg)?
Its Tmax is 1 h.

What about the half-life ([1]; po, 30 mg, t 1/2, SAD, single oral 30 mg, fasting, mean, n = 6) of the same compound?
Its half-life is 1.47 h.

And the AUC(0-inf) ([1]; po, 60 mg)?
Its AUC(0-inf) is 15.9 ng·h/mL.

And the AUC(0-t) ([1]; po, 60 mg)?
The AUC(0-t) was 15.6 ng·h/mL.

What about the Cmax ([1]; po, 60 mg) of the same compound?
The Cmax was 6.89 ng/mL.

What about the Tmax ([1]; po, 60 mg) of the same compound?
The Tmax was 1.5 h.

And the half-life ([1]; po, 60 mg, t 1/2, SAD, single oral 60 mg, fasting, mean, n = 6)?
Its half-life is 1.67 h.

What about the AUC(0-inf) ([1]; po, 120 mg) of the same compound?
The AUC(0-inf) was 62.6 ng·h/mL.

What about the AUC(0-t) ([1]; po, 120 mg) of the same compound?
The AUC(0-t) was 61.6 ng·h/mL.

And the Cmax ([1]; po, 120 mg)?
Its Cmax is 32.3 ng/mL.

And the Tmax ([1]; po, 120 mg)?
The Tmax was 1 h.

And the half-life ([1]; po, 120 mg, t 1/2, SAD, single oral 120 mg, fasting, mean, n = 6)?
The half-life was 2.18 h.

What about the “Dose proportionality of Cmax and AUC (power model)” value ([1]; single doses 5 to 120 mg) of the same compound?
Its value is “more than dose proportional”.

What about the CL renal ([2]; human, urine, po, 60 mg) of the same compound?
Its CL renal is ~5 mL/min.

And the “total mean amount recovered unchanged in urine” value ([2]; single oral 60 mg, fasted, after 12 h)?
Its value is 4.2 µg.

What about the “circulating total B cell levels (both naïve and memory B cells)” value ([3]; day 4 and day 10, all part B cohorts) of the same compound?
Its value is “Elevated”.

And the B cell depletion ([3]; part B MAD)?
Its B cell depletion is “did not result in B cell depletion”.

What about the “other immune cell populations: T cells (total CD3, CD4, CD8), monocytes, NK” value ([3]; part B MAD) of the same compound?
The value was “No changes”.

What about the “Protection from disease induction” value [4] of the same compound?
Its value is “dose‐dependent protection”.

What about the AUC ([5]; 7.5 mg, AUC0‐24, MAD 7.5 mg q.d., Day 1, mean) of the same compound?
The AUC was 2.12 ng·h/mL.

And the AUC ([5]; 7.5 mg, AUC0‐24, MAD 7.5 mg q.d., Day 10, mean)?
Its AUC is 3.07 ng·h/mL.

And the Cmax ([5]; 7.5 mg, MAD 7.5 mg q.d., Day 1, mean)?
The Cmax was 1.17 ng/mL.

What about the Cmax ([5]; 7.5 mg, MAD 7.5 mg q.d., Day 10, mean) of the same compound?
The Cmax was 1.32 ng/mL.

What about the Tmax ([5]; 7.5 mg, MAD 7.5 mg q.d., Day 1, median (min – max)) of the same compound?
The Tmax was 1 h.

And the Tmax ([5]; 7.5 mg, MAD 7.5 mg q.d., Day 10, median (min – max))?
The Tmax was 1 h.

What about the half-life ([5]; 7.5 mg, t 1/2, MAD 7.5 mg q.d., Day 1, mean) of the same compound?
The half-life was 1.45 h.

And the half-life ([5]; 7.5 mg, t 1/2, MAD 7.5 mg q.d., Day 10, mean)?
The half-life was 1.57 h.

And the AUC ([5]; 15 mg, AUC0‐24, MAD 15 mg q.d., Day 1, mean)?
Its AUC is 3.82 ng·h/mL.

What about the AUC ([5]; 15 mg, AUC0‐24, MAD 15 mg q.d., Day 10, mean) of the same compound?
Its AUC is 5.85 ng·h/mL.

And the Cmax ([5]; 15 mg, MAD 15 mg q.d., Day 1, mean)?
Its Cmax is 1.96 ng/mL.

And the Cmax ([5]; 15 mg, MAD 15 mg q.d., Day 10, mean)?
The Cmax was 2.51 ng/mL.

And the Tmax ([5]; 15 mg, MAD 15 mg q.d., Day 1, median (min – max))?
The Tmax was 1 h.

What about the Tmax ([5]; 15 mg, MAD 15 mg q.d., Day 10, median (min – max)) of the same compound?
The Tmax was 1 h.

And the half-life ([5]; 15 mg, t 1/2, MAD 15 mg q.d., Day 1, mean)?
The half-life was 1.4 h.

And the half-life ([5]; 15 mg, t 1/2, MAD 15 mg q.d., Day 10, mean)?
The half-life was 1.68 h.

What about the AUC ([5]; 30 mg, AUC0‐24, MAD 30 mg q.d., Day 1, mean) of the same compound?
The AUC was 9.67 ng·h/mL.

And the AUC ([5]; 30 mg, AUC0‐24, MAD 30 mg q.d., Day 10, mean)?
Its AUC is 14.9 ng·h/mL.

What about the Cmax ([5]; 30 mg, MAD 30 mg q.d., Day 1, mean) of the same compound?
The Cmax was 6.25 ng/mL.

And the Cmax ([5]; 30 mg, MAD 30 mg q.d., Day 10, mean)?
Its Cmax is 7.46 ng/mL.

What about the Tmax ([5]; 30 mg, MAD 30 mg q.d., Day 1, median (min – max)) of the same compound?
The Tmax was 0.75 h.

What about the Tmax ([5]; 30 mg, MAD 30 mg q.d., Day 10, median (min – max)) of the same compound?
Its Tmax is 1 h.

And the half-life ([5]; 30 mg, t 1/2, MAD 30 mg q.d., Day 1, mean)?
The half-life was 1.6 h.

What about the half-life ([5]; 30 mg, t 1/2, MAD 30 mg q.d., Day 10, mean) of the same compound?
The half-life was 2.02 h.

What about the AUC ([5]; 60 mg, AUC0‐24, MAD 60 mg q.d., Day 1, mean) of the same compound?
The AUC was 24.3 ng·h/mL.

And the AUC ([5]; 60 mg, AUC0‐24, MAD 60 mg q.d., Day 10, mean)?
Its AUC is 18.2 ng·h/mL.

What about the Cmax ([5]; 60 mg, MAD 60 mg q.d., Day 1, mean) of the same compound?
The Cmax was 8.47 ng/mL.

And the Cmax ([5]; 60 mg, MAD 60 mg q.d., Day 10, mean)?
The Cmax was 6.69 ng/mL.

And the Tmax ([5]; 60 mg, MAD 60 mg q.d., Day 1, median (min – max))?
The Tmax was 1.25 h.

What about the Tmax ([5]; 60 mg, MAD 60 mg q.d., Day 10, median (min – max)) of the same compound?
The Tmax was 1.5 h.

And the half-life ([5]; 60 mg, t 1/2, MAD 60 mg q.d., Day 1, mean)?
The half-life was 1.98 h.

What about the half-life ([5]; 60 mg, t 1/2, MAD 60 mg q.d., Day 10, mean) of the same compound?
The half-life was 2.37 h.

What about the AUC ([5]; 90 mg, AUC0‐24, MAD 90 mg q.d., Day 1, mean) of the same compound?
The AUC was 35.5 ng·h/mL.

And the AUC ([5]; 90 mg, AUC0‐24, MAD 90 mg q.d., Day 10, mean)?
Its AUC is 56.6 ng·h/mL.

And the Cmax ([5]; 90 mg, MAD 90 mg q.d., Day 1, mean)?
Its Cmax is 19.3 ng/mL.

And the Cmax ([5]; 90 mg, MAD 90 mg q.d., Day 10, mean)?
The Cmax was 21.7 ng/mL.

And the Tmax ([5]; 90 mg, MAD 90 mg q.d., Day 1, median (min – max))?
The Tmax was 1 h.

What about the Tmax ([5]; 90 mg, MAD 90 mg q.d., Day 10, median (min – max)) of the same compound?
Its Tmax is 1.5 h.

What about the half-life ([5]; 90 mg, t 1/2, MAD 90 mg q.d., Day 1, mean) of the same compound?
The half-life was 2.1 h.

What about the half-life ([5]; 90 mg, t 1/2, MAD 90 mg q.d., Day 10, mean) of the same compound?
Its half-life is 2.83 h.

What about the “Serious treatment-emergent adverse events” value (healthy volunteers; part A (SAD)) of the same compound?
The value was “no serious treatment‐emergent adverse events”.

And the Tolerability (healthy volunteers; part A (SAD), single doses 5-120 mg)?
The Tolerability was “well‐tolerated”.

What about the “Severity of treatment-related TEAEs” value (healthy volunteers; part B (MAD), all combined dose groups) of the same compound?
The value was “mild”.

What about the “Diarrhea, participants with adverse event” value (shortened to “Diarrhea, participants”) (healthy volunteers; [7]) of the same compound?
Its value is 1.

What about the “Headache, participants with adverse event” value (from here on “Headache, participants”) (healthy volunteers; [7]) of the same compound?
Its value is 2.

And the “Diarrhea, participants” value (healthy volunteers; [8])?
Its value is 1.

What about the “Headache, participants” value (healthy volunteers; [8]) of the same compound?
The value was 1.

What about the “Diarrhea, participants” value (healthy volunteers; [9]) of the same compound?
The value was 2.

What about the “Headache, participants” value (healthy volunteers; [9]) of the same compound?
The value was 1.

And the “Diarrhea, participants” value (healthy volunteers; [10])?
The value was 0.

What about the “Headache, participants” value (healthy volunteers; [10]) of the same compound?
Its value is 0.

What about the “Diarrhea, participants” value (healthy volunteers; [11]) of the same compound?
The value was 5.

And the “Headache, participants” value (healthy volunteers; [11])?
Its value is 0.

And the “Diarrhea, participants” value (healthy volunteers; [12])?
Its value is 9.

And the “Headache, participants” value (healthy volunteers; [12])?
Its value is 4.

And the fraction unbound [6]?
The fraction unbound was ~0.065.
